“And” between values parts separate entries of the source, which are not always exact repeats. Equal entries are not always repeated.
Tested on: Fibroblast
Assay: Multiplex assay against human fibroblast
Assay type: toxicity, cell-based
Method in brief: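 With compound added, live cells were imaged on a CQ1 microscope at 37°C and 5% CO2; staining with Hoechst33342, BioTracker Green Microtubule Cytoskeleton Dye, MitoTracker Red and Annexin V Alexa Fluor 680 had been done at seeding. The CellPathfinder machine-learning gating scheme split cells into Hoechst high-intensity objects or normal cells, normal cells into healthy, pyknosed or fragmented nuclei, and pyknosed cells into mitotic or apoptotic. The tubulin, mitochondrial-mass and membrane-permeability phenotypes are per cents of healthy-nucleus cells.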

[1] = 12 h, 10 µM, compound concentration 10 uM, replicate 1
[2] = 12 h, 10 µM, compound concentration 10 uM, replicate 2
[3] = 24 h, 10 µM, compound concentration 10 uM, replicate 1
[4] = 24 h, 10 µM, compound concentration 10 uM, replicate 2
[5] = 12 h, 1 µM, compound concentration 1 uM, replicate 1
[6] = 12 h, 1 µM, compound concentration 1 uM, replicate 2
[7] = 24 h, 1 µM, compound concentration 1 uM, replicate 1
[8] = 24 h, 1 µM, compound concentration 1 uM, replicate 2
[9] = 48 h, 1 µM, compound concentration 1 uM, replicate 1
[10] = 48 h, 1 µM, compound concentration 1 uM, replicate 2
[11] = 48 h, 10 µM, compound concentration 10 uM, replicate 1
[12] = 48 h, 10 µM, compound concentration 10 uM, replicate 2

SMILES: CN(C)c1ncnc(-c2ccc3nc(Nc4cc(CN5CCN(C(=O)CC(F)(F)F)CC5)ccn4)[nH]c3c2)c1Cl [BAY-440]
- Population Apoptotic (%) [1]: 72% and 67%
- Population Fragmented Nuclei (%) [1]: 31% and 20%
- Population Healthy Nuclei (%) [1]: 51% and 62%
- Population Hoechst High Intensity Objects (%) [1]: 10% and 13%
- Population Membrane Permeable-Phenotype (%) [1]: 29% and 17%
- Population Mitochondria Different-Phenotype (%) [1]: 6% and 3%
- Population Mitotic Cells (%) [1]: 27% and 32%
- Population Normal (%) [1]: 89% and 86%
- Population Pyknosed Nuclei (%) [1]: 17%
- Total Cell Count [1]: 282 and 187
- Population Apoptotic (%) [2]: 83% and 50%
- Population Fragmented Nuclei (%) [2]: 48% and 40%
- Population Healthy Nuclei (%) [2]: 41% and 50%
- Population Hoechst High Intensity Objects (%) [2]: 24% and 35%
- Population Membrane Permeable-Phenotype (%) [2]: 25% and 18%
- Population Mitochondria Different-Phenotype (%) [2]: 33% and 18%
- Population Normal (%) [2]: 75% and 64%
- Population Pyknosed Nuclei (%) [2]: 10% and 9%
- Population Tubulin-Different-Phenotype (%) [2]: 50% and 86%
- Total Cell Count [2]: 77 and 68
- Population Apoptotic (%) [3]: 58% and 50%
- Population Fragmented Nuclei (%) [3]: 31% and 22%
- Population Healthy Nuclei (%) [3]: 55% and 67%
- Population Hoechst High Intensity Objects (%) [3]: 14% and 11%
- Population Membrane Permeable-Phenotype (%) [3]: 18% and 10%
- Population Mitochondria Different-Phenotype (%) [3]: 7% and 0%
- Population Mitotic Cells (%) [3]: 41% and 50%
- Population Normal (%) [3]: 85% and 88%
- Population Pyknosed Nuclei (%) [3]: 12% and 10%
- Total Cell Count [3]: 290 and 193
- Population Apoptotic (%) [4]: 75% and 37%
- Population Fragmented Nuclei (%) [4]: 52% and 48%
- Population Healthy Nuclei (%) [4]: 39% and 32%
- Population Hoechst High Intensity Objects (%) [4]: 37% and 36%
- Population Membrane Permeable-Phenotype (%) [4]: 22% and 14%
- Population Mitotic Cells (%) [4]: 25% and 62%
- Population Normal (%) [4]: 62% and 63%
- Population Pyknosed Nuclei (%) [4]: 8% and 18%
- Total Cell Count [4]: 74 and 68

SMILES: COc1ncc(-c2ccc3nccc(-c4ccnnc4)c3c2)cc1NS(=O)(=O)c1ccc(F)cc1F [OMIPALISIB]
- Population Apoptotic (%) [5]: 57%
- Population Fragmented Nuclei (%) [5]: 21%
- Population Healthy Nuclei (%) [5]: 49%
- Population Hoechst High Intensity Objects (%) [5]: 12%
- Population Membrane Permeable-Phenotype (%) [5]: 28%
- Population Mitochondria Different-Phenotype (%) [5]: 2%
- Population Mitotic Cells (%) [5]: 42%
- Population Normal (%) [5]: 87%
- Population Pyknosed Nuclei (%) [5]: 29%
- Population Tubulin-Different-Phenotype (%) [5]: 51%
- Total Cell Count [5]: 81
- Population Apoptotic (%) [6]: 50%
- Population Fragmented Nuclei (%) [6]: 46%
- Population Healthy Nuclei (%) [6]: 42%
- Population Hoechst High Intensity Objects (%) [6]: 7%
- Population Membrane Permeable-Phenotype (%) [6]: 16%
- Population Mitochondria Different-Phenotype (%) [6]: 16%
- Population Mitotic Cells (%) [6]: 50%
- Population Normal (%) [6]: 92%
- Population Pyknosed Nuclei (%) [6]: 11%
- Population Tubulin-Different-Phenotype (%) [6]: 23%
- Total Cell Count [6]: 51
- Population Apoptotic (%) [1]: 78%
- Population Fragmented Nuclei (%) [1]: 20%
- Population Healthy Nuclei (%) [1]: 38%
- Population Hoechst High Intensity Objects (%) [1]: 18%
- Population Membrane Permeable-Phenotype (%) [1]: 30%
- Population Mitochondria Different-Phenotype (%) [1]: 6%
- Population Mitotic Cells (%) [1]: 21%
- Population Normal (%) [1]: 81%
- Population Pyknosed Nuclei (%) [1]: 41%
- Population Tubulin-Different-Phenotype (%) [1]: 73%
- Total Cell Count [1]: 96
- Population Apoptotic (%) [2]: 65%
- Population Fragmented Nuclei (%) [2]: 33%
- Population Healthy Nuclei (%) [2]: 27%
- Population Hoechst High Intensity Objects (%) [2]: 7%
- Population Membrane Permeable-Phenotype (%) [2]: 11%
- Population Mitochondria Different-Phenotype (%) [2]: 16%
- Population Mitotic Cells (%) [2]: 34%
- Population Normal (%) [2]: 92%
- Population Pyknosed Nuclei (%) [2]: 39%
- Population Tubulin-Different-Phenotype (%) [2]: 22%
- Total Cell Count [2]: 77
- Population Apoptotic (%) [7]: 58%
- Population Fragmented Nuclei (%) [7]: 30%
- Population Healthy Nuclei (%) [7]: 53%
- Population Hoechst High Intensity Objects (%) [7]: 10%
- Population Membrane Permeable-Phenotype (%) [7]: 32%
- Population Mitochondria Different-Phenotype (%) [7]: 2%
- Population Mitotic Cells (%) [7]: 41%
- Population Normal (%) [7]: 89%
- Population Tubulin-Different-Phenotype (%) [7]: 42%
- Total Cell Count [7]: 84
- Population Apoptotic (%) [8]: 33%
- Population Fragmented Nuclei (%) [8]: 43%
- Population Healthy Nuclei (%) [8]: 40%
- Population Hoechst High Intensity Objects (%) [8]: 11%
- Population Membrane Permeable-Phenotype (%) [8]: 24%
- Population Mitochondria Different-Phenotype (%) [8]: 17%
- Population Mitotic Cells (%) [8]: 66%
- Population Normal (%) [8]: 88%
- Population Pyknosed Nuclei (%) [8]: 16%
- Population Tubulin-Different-Phenotype (%) [8]: 37%
- Total Cell Count [8]: 50
- Population Apoptotic (%) [3]: 66%
- Population Fragmented Nuclei (%) [3]: 25%
- Population Healthy Nuclei (%) [3]: 49%
- Population Hoechst High Intensity Objects (%) [3]: 20%
- Population Membrane Permeable-Phenotype (%) [3]: 31%
- Population Mitochondria Different-Phenotype (%) [3]: 11%
- Population Mitotic Cells (%) [3]: 33%
- Population Normal (%) [3]: 79%
- Population Pyknosed Nuclei (%) [3]: 25%
- Population Tubulin-Different-Phenotype (%) [3]: 80%
- Total Cell Count [3]: 89
- Population Apoptotic (%) [4]: 80%
- Population Fragmented Nuclei (%) [4]: 27%
- Population Healthy Nuclei (%) [4]: 22%
- Population Hoechst High Intensity Objects (%) [4]: 11%
- Population Membrane Permeable-Phenotype (%) [4]: 35%
- Population Mitochondria Different-Phenotype (%) [4]: 28%
- Population Mitotic Cells (%) [4]: 20%
- Population Normal (%) [4]: 88%
- Population Pyknosed Nuclei (%) [4]: 49%
- Population Tubulin-Different-Phenotype (%) [4]: 42%
- Total Cell Count [4]: 81
- Population Apoptotic (%) [9]: 42%
- Population Fragmented Nuclei (%) [9]: 40%
- Population Healthy Nuclei (%) [9]: 48%
- Population Hoechst High Intensity Objects (%) [9]: 16%
- Population Membrane Permeable-Phenotype (%) [9]: 21%
- Population Mitochondria Different-Phenotype (%) [9]: 12%
- Population Mitotic Cells (%) [9]: 57%
- Population Normal (%) [9]: 83%
- Population Pyknosed Nuclei (%) [9]: 10%
- Population Tubulin-Different-Phenotype (%) [9]: 37%
- Total Cell Count [9]: 79
- Population Apoptotic (%) [10]: 0%
- Population Fragmented Nuclei (%) [10]: 47%
- Population Healthy Nuclei (%) [10]: 52%
- Population Hoechst High Intensity Objects (%) [10]: 13%
- Population Membrane Permeable-Phenotype (%) [10]: 35%
- Population Mitochondria Different-Phenotype (%) [10]: 3%
- Population Mitotic Cells (%) [10]: 0%
- Population Normal (%) [10]: 86%
- Population Pyknosed Nuclei (%) [10]: 0%
- Population Tubulin-Different-Phenotype (%) [10]: 53%
- Total Cell Count [10]: 61
- Population Apoptotic (%) [11]: 63%
- Population Fragmented Nuclei (%) [11]: 34%
- Population Healthy Nuclei (%) [11]: 50%
- Population Hoechst High Intensity Objects (%) [11]: 17%
- Population Membrane Permeable-Phenotype (%) [11]: 31%
- Population Mitochondria Different-Phenotype (%) [11]: 14%
- Population Mitotic Cells (%) [11]: 36%
- Population Normal (%) [11]: 82%
- Population Pyknosed Nuclei (%) [11]: 15%
- Population Tubulin-Different-Phenotype (%) [11]: 82%
- Total Cell Count [11]: 85
- Population Apoptotic (%) [12]: 0%
- Population Fragmented Nuclei (%) [12]: 33%
- Population Healthy Nuclei (%) [12]: 65%
- Population Hoechst High Intensity Objects (%) [12]: 12%
- Population Membrane Permeable-Phenotype (%) [12]: 20%
- Population Mitochondria Different-Phenotype (%) [12]: 8%
- Population Mitotic Cells (%) [12]: 100%
- Population Normal (%) [12]: 87%
- Population Pyknosed Nuclei (%) [12]: 1%
- Population Tubulin-Different-Phenotype (%) [12]: 93%
- Total Cell Count [12]: 86

Reference: ChEMBL document CHEMBL4689842, “EUbOPEN Chemogenomics Library wave 1” (2021)
